From ChEMBL document CHEMBL5724801, “EUbOPEN Chemogenomics Library - Multiplex” (2024)
Values joined by “and” are separate entries in the source; they are usually repeats but may differ in a detail not shown here. Equal entries are not always repeated.

Tested on: HEK-293T
Experiment: Multiplex assay against HEK293T
Format: toxicity, cell-based
Conditions: human
Procedure, shortened: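 Cells were classed with CellPathfinder machine-learning gating, first as Hoechst high-intensity objects or normal cells, then (normal cells) as healthy, pyknosed or fragmented nuclei, and finally (pyknosed cells) as mitotic or apoptotic. Staining of live cells at seeding used Hoechst33342, BioTracker Green Microtubule Cytoskeleton Dye, MitoTracker Red and Annexin V Alexa Fluor 680, with imaging on a CQ1 microscope at 37°C and 5% CO2 after compound addition. Tubulin, mitochondrial-mass and membrane-permeability phenotypes are per cents of healthy-nucleus cells.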

[1] = 12 h, 1 µM, compound concentration 1 uM
[2] = 12 h, 10 µM, compound concentration 10 uM
[3] = 24 h, 1 µM, compound concentration 1 uM
[4] = 24 h, 10 µM, compound concentration 10 uM
[5] = 48 h, 1 µM, compound concentration 1 uM
[6] = 48 h, 10 µM, compound concentration 10 uM

O=C(O)C(F)(F)F.O=C1NC(=O)/C(=C/c2c[nH]c(=O)c(-c3ccc(N4CCNCC4)nc3)c2)S1
Population Apoptotic (%) [1]: 11.41% and 11.65% | Population Fragmented Nuclei (%) [1]: 1.85% and 6.98% | Population Hoechst High Intensity Objects (%) [1]: 0% | Population Mitotic Cells (%) [1]: 88.59% and 88.35% | Population Normal (%) [1]: 100% | Population Pyknosed Nuclei (%) [1]: 39.31% and 79.84% | Total Cell Count [1]: 379 and 129 | Population Apoptotic (%) [2]: 6.85% and 12.69% | Population Fragmented Nuclei (%) [2]: 2.2% and 4.57% | Population Healthy Nuclei (%) [2]: 57.69% and 27.41% | Population Hoechst High Intensity Objects (%) [2]: 0.27% and 0% | Population Membrane Permeable-Phenotype (%) [2]: 0.95% and 0% | Population Mitotic Cells (%) [2]: 93.15% and 87.31% | Population Normal (%) [2]: 99.73% and 100% | Population Pyknosed Nuclei (%) [2]: 40.11% and 68.02% | Total Cell Count [2]: 365 and 197 | Population Apoptotic (%) [3]: 17.05% and 22.22% | Population Fragmented Nuclei (%) [3]: 1.89% and 2.88% | Population Healthy Nuclei (%) [3]: 75.95% and 25.9% | Population Hoechst High Intensity Objects (%) [3]: 0.17% and 0% | Population Membrane Permeable-Phenotype (%) [3]: 1.13% and 0% | Population Mitochondria Different-Phenotype (%) [3]: 18.1% and 11.11% | Population Mitotic Cells (%) [3]: 82.95% and 77.78% | Population Normal (%) [3]: 99.83% and 100% | Population Apoptotic (%) [4]: 8.74% and 7.63% | Population Fragmented Nuclei (%) [4]: 1.47% and 3.95% | Population Healthy Nuclei (%) [4]: 81.67% and 49.41% | Population Hoechst High Intensity Objects (%) [4]: 0.16% and 0.39% | Population Membrane Permeable-Phenotype (%) [4]: 1% and 0.8% | Population Mitochondria Different-Phenotype (%) [4]: 11.22% and 10.4% | Population Mitotic Cells (%) [4]: 91.26% and 92.37% | Population Normal (%) [4]: 99.84% and 99.61% | Population Pyknosed Nuclei (%) [4]: 16.86% and 46.64% | Population Tubulin-Different-Phenotype (%) [4]: 10.02% and 1.6% | Total Cell Count [4]: 612 and 254 | Population Apoptotic (%) [5]: 6.45% and 15.87% | Population Fragmented Nuclei (%) [5]: 2.67% and 3.98% | Population Healthy Nuclei (%) [5]: 86.14% and 60.23% | Population Hoechst High Intensity Objects (%) [5]: 0.07% and 0% | Population Membrane Permeable-Phenotype (%) [5]: 4.02% and 0.94% | Population Mitochondria Different-Phenotype (%) [5]: 12.07% and 19.81% | Population Mitotic Cells (%) [5]: 93.55% and 84.13% | Population Normal (%) [5]: 99.93% and 100% | Population Apoptotic (%) [6]: 7.41% and 20.63% | Population Fragmented Nuclei (%) [6]: 4.01% and 2.52% | Population Healthy Nuclei (%) [6]: 88.47% and 81.61% | Population Hoechst High Intensity Objects (%) [6]: 0% and 0.5% | Population Membrane Permeable-Phenotype (%) [6]: 6.36% and 2.78% | Population Mitochondria Different-Phenotype (%) [6]: 6.55% and 12.04% | Population Mitotic Cells (%) [6]: 92.59% and 79.37% | Population Normal (%) [6]: 100% and 99.5% | Population Pyknosed Nuclei (%) [6]: 7.52% and 15.87%

Cc1nc2ccc(Oc3ccc(F)cc3)cc2c(=O)n1C[C@H]1CCCN(C(C)C)C1.Cl
Population Apoptotic (%) [1]: 40% and 61% | Population Fragmented Nuclei (%) [1]: 7% and 5% | Population Healthy Nuclei (%) [1]: 80% and 70% | Population Membrane Permeable-Phenotype (%) [1]: 0% | Population Mitochondria Different-Phenotype (%) [1]: 50% and 69% | Population Mitotic Cells (%) [1]: 60% and 38% | Population Normal (%) [1]: 93% and 72% | Population Pyknosed Nuclei (%) [1]: 11% and 24% | Population Tubulin-Different-Phenotype (%) [1]: 42% and 34% | Total Cell Count [1]: 381 and 204 | Population Apoptotic (%) [2]: 54% and 61% | Population Fragmented Nuclei (%) [2]: 7% and 8% | Population Healthy Nuclei (%) [2]: 78% and 74% | Population Hoechst High Intensity Objects (%) [2]: 17% and 20% | Population Membrane Permeable-Phenotype (%) [2]: 0% | Population Mitochondria Different-Phenotype (%) [2]: 81% and 94% | Population Mitotic Cells (%) [2]: 45% and 38% | Population Normal (%) [2]: 82% and 79% | Population Pyknosed Nuclei (%) [2]: 13% and 17% | Population Tubulin-Different-Phenotype (%) [2]: 76% and 73% | Total Cell Count [2]: 405 and 310 | Population Apoptotic (%) [3]: 31% and 37% | Population Fragmented Nuclei (%) [3]: 11% | Population Healthy Nuclei (%) [3]: 80% and 72% | Population Membrane Permeable-Phenotype (%) [3]: 0% | Population Mitochondria Different-Phenotype (%) [3]: 36% and 52% | Population Mitotic Cells (%) [3]: 68% and 62% | Population Normal (%) [3]: 95% and 77% | Population Pyknosed Nuclei (%) [3]: 8% and 16% | Population Tubulin-Different-Phenotype (%) [3]: 27% and 20% | Total Cell Count [3]: 553 and 281 | Population Apoptotic (%) [4]: 49% and 68% | Population Fragmented Nuclei (%) [4]: 10% and 11% | Population Healthy Nuclei (%) [4]: 73% and 75% | Population Hoechst High Intensity Objects (%) [4]: 12% and 23% | Population Membrane Permeable-Phenotype (%) [4]: 3% and 0% | Population Mitochondria Different-Phenotype (%) [4]: 67% and 88% | Population Mitotic Cells (%) [4]: 50% and 31% | Population Normal (%) [4]: 87% and 76% | Population Pyknosed Nuclei (%) [4]: 15% and 12% | Population Tubulin-Different-Phenotype (%) [4]: 70% and 68% | Total Cell Count [4]: 525 and 334 | Population Apoptotic (%) [5]: 27% and 60% | Population Fragmented Nuclei (%) [5]: 19% and 13% | Population Healthy Nuclei (%) [5]: 75% and 80% | Population Hoechst High Intensity Objects (%) [5]: 1% and 7% | Population Membrane Permeable-Phenotype (%) [5]: 1% and 0% | Population Mitochondria Different-Phenotype (%) [5]: 22% and 36% | Population Mitotic Cells (%) [5]: 72% and 39% | Population Normal (%) [5]: 98% and 92% | Population Pyknosed Nuclei (%) [5]: 5% and 6% | Population Tubulin-Different-Phenotype (%) [5]: 14% | Total Cell Count [5]: 901 and 380 | Population Apoptotic (%) [6]: 47% and 67% | Population Fragmented Nuclei (%) [6]: 15% and 17% | Population Healthy Nuclei (%) [6]: 74% and 72% | Population Hoechst High Intensity Objects (%) [6]: 11% and 22% | Population Membrane Permeable-Phenotype (%) [6]: 2% and 0% | Population Mitochondria Different-Phenotype (%) [6]: 60% and 69% | Population Mitotic Cells (%) [6]: 52% and 32% | Population Normal (%) [6]: 88% and 78% | Population Pyknosed Nuclei (%) [6]: 9% | Population Tubulin-Different-Phenotype (%) [6]: 62% and 58% | Total Cell Count [6]: 754 and 459
